# Assay outcomes (PubChem)
# PMI act: phosphomannose isomerase (human) activation; P34949; purified human PMI, coupled resazurin fluorescence, 20 min; hits give high values; 1 = vehicle control, 0 substrate-free wells; activation factor at 20 µM; hit rate 0.005% among 190,000; AID 1214;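 active = activation factor of 2 or more at 20 µM, relative to plate controls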
# Target sequence (P34949 whole entry, looked up): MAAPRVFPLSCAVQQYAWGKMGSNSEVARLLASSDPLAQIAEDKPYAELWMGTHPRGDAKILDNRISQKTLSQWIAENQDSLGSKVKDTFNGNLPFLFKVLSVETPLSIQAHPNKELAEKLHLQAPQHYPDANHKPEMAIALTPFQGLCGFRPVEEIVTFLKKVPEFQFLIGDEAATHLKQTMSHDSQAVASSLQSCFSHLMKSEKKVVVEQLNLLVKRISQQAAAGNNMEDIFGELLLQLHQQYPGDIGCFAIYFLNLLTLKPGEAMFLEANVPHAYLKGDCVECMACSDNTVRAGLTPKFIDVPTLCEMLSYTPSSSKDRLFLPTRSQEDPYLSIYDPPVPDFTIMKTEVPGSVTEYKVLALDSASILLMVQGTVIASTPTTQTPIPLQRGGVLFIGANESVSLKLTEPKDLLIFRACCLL
# Diaph act CS: diaphorase activation or chemical reduction counter-screen; AID 1229; hit rate 0.005% among 190,000; Diaphorase/resazurin coupled assay, resorufin fluorescence, 16 min; hits give high values; 1 = vehicle wells, 0 = NADH-free wells; activation factor at 20 µM;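 active = diaphorase activity raised at least twofold by the compound at 20 µM; inactive = activation factor below 2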
#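 Material: Purified diaphorase enzyme from Clostridium kluyveri | Buffer or medium: 50 mM HEPES pH 7.4 with 4.542 mM MgCl2, 0.005% Tween 20 | Times: 16 min enzyme reaction, ambient temperature | Signal: Red resorufin fluorescence at 544/590 nm excitation/emission | Measure: Increased resorufin signal from activators or reducing compounds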
# WT yeast gro inh: growth inhibition of WT yeast, mitochondrial fusion screen; mitochondrial fusion phenotypic screen, WT strain; inhibition, % at 10 µM; hit rate 2.1% among 190,000; in the data active = inhibition above about 58%; tested in S. cerevisiae
# Lmaj promast: inhibitors of Leishmania major promastigote growth. hit rate 9% among 200,000. Leishmania major promastigotes, resazurin fluorescence viability. AID 1063. inhibition, % at 10 µM; in the data active = inhibition above about 50%;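 note: promastigotes grown with compound for 44 hours at 28 °C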
# PMI act hi M6P: PMI (human) activation, high substrate; coupled PMI enzyme assay, resazurin fluorescence, 20 min; hits give high values; 1 = untreated enzyme, 0 = substrate-free blank; activation factor at 20 µM; hit rate 0.34% among 190,000; AID 1216;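 active = activation factor of 2 or more at 20 µM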
#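 Material: human phosphomannose isomerase with PGI, G6PDH, diaphorase coupling enzymes / Reagent: Man-6-P substrate 1.0 mM / Dosing: single compound dose of 20 µM, 1% DMSO final / Incubation: enzyme reaction with compound 20 min at room temperature / Signal: resorufin fluorescence (Ex 544/Em 590 nm) from resazurin via diaphorase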
# * hit, by the source's call. Sampled rows, rich in hits. Any-hit rate of the full collection: about 10%.
SMILES,PMI act,Diaph act CS,WT yeast gro inh,Lmaj promast,PMI act hi M6P
O=C(Nc1cc(Cl)cc(Cl)c1)c1ccc(Cn2c(=O)[nH]c3ccsc3c2=O)cc1,1.1,1,13,-5,1.1
O=C(Nc1ccccc1)c1ccc(Br)o1,1,0.9,13,35,1
COCC(=O)Nc1nnc(-c2ccc(C(C)(C)C)cc2)s1,0.9,1,70*,6,1
COc1cc(-c2nnc(SCc3c(F)cccc3Cl)o2)cc(OC)c1OC,0.9,0.9,64*,82*,0.9
Cc1cc(N/N=C2\CC(C)CC(C)(C)C2)nc2ccccc12 (stereo not drawn),1,0.9,76*,99*,0.9
O=C(N=Nc1ccc(NOC(=O)c2ccccc2Br)cc1)c1ccccc1O,0.7,0.4,42,-5,0.3
CCc1cccc(OCCCN2C(=O)NC(C)(C)C2=O)c1,1.1,0.9,-12,-6,1
CC(C)(C)NC(=O)C(c1cccs1)N(CC1CCCO1)C(=O)c1ccc(-c2ccccc2)[nH]1 (stereo not drawn),0.8,0.7,56,43,0.9
CN1CCCC(CC2Oc3ccccc3Sc3ccccc32)C1 (stereo not drawn),1.1,1,39,100*,1.2
O=C1/C(=C/Nc2ccc3c(c2)OCO3)CCc2ccccc21,0,0.3,62*,2,0.2
Cc1noc(C)c1N=Nc1ccc(Br)cc1C(=O)O,1.2,1,-8,-5,1.1
O=C(/C=C/c1ccc(Cl)cc1)NC(=S)Nc1ccc(NC(=O)c2ccco2)cc1,1,1,7,1,1.1
Cc1ccc(N/N=C(\C#N)C(=N)N2CCOCC2)cc1,1,0.9,-11,87*,1
CNc1ccc(Br)cc(C(=O)/C=C/c2cccc(OC)c2OC)c1=O,1,0.4,3,48,1
Cc1ccccc1NC(=O)CSCC(=O)Nc1ccccc1C,0.9,0.9,-5,-7,0.9
COc1cc(C(C)=O)ccc1Oc1ncnc2c1cnn2-c1ccc(F)cc1,1,0.9,-13,-9,1
CC1=NN(c2ccc(C)cc2)C(=O)/C1=C\C=C\c1ccccc1,1,0.9,13,100*,1.1
CCCCN(C)C1=Nc2cccc3cccc1c23,1.2,0.8,16,57*,1.4
Cc1ccc(C)c(NC(=O)CCC(=O)NNC(=O)c2cccc([N+](=O)[O-])c2)c1,0.9,0.8,4,-5,0.8
COc1ccc(-c2nnc(SC(C(=O)c3c[nH]c4ccccc34)c3ccccc3)n2N)cc1OC (stereo not drawn),0.9,0.9,-8,57*,1
COC(=O)c1ccsc1NC(=O)c1ccccc1,1,1.1,-50,-5,1
CC(C)c1ccccc1NC(=O)COC(=O)Cc1ccsc1,1,1.1,-5,-5,1.1
CN(Cc1ccccc1)C(=S)NC(=O)c1ccccc1,1.1,1,24,-8,1.1
O=C(CCC1CCCCC1)NNC(=O)NC12CC3CC(CC(C3)C1)C2,1,1,-5,13,1
CCOC(=O)C1(Cc2ccccc2)CCN(Cc2ccc3c(c2)OCCO3)CC1,1,1,33,92*,1
SMILES,PMI act,Diaph act CS,WT yeast gro inh,Lmaj promast,PMI act hi M6P
CN1CCN(S(=O)(=O)c2ccc(Sc3nnnn3-c3ccccc3)c([N+](=O)[O-])c2)CC1,0.8,0.6,7,100*,0.8
O=C(CN(c1ccc(F)cc1)S(=O)(=O)c1ccccc1)NCCSC1CCCCC1,0.8,0.7,20,33,0.8
CC1CCCC(NCC(O)COC(c2ccc(F)cc2)c2ccc(F)cc2)C1C (stereo not drawn),1,0.9,57,100*,0.9
N#CC1=C2N=C(N)c3ccccc3N2C2=C(C(=O)CCC2)C1c1cccc(Cl)c1 (stereo not drawn),0.9,0.8,9,81*,0.9
CCCCC1CCC(c2nc(-c3ccccn3)no2)CC1 (stereo not drawn),0.8,0.9,10,-11,0.9
Nc1ccc(-c2nc3ccc([N+](=O)[O-])cc3[nH]2)cc1,1.1,0.9,30,83*,1.2
COc1ccc2[nH]c(=O)c(CN(C(=O)NC3CCCCC3)C3CCCCC3)cc2c1,0.9,0.9,13,100*,0.9
CC(C)c1ccc(-c2c(C#N)c(N)nc(SCC(=O)N3CCCCCC3)c2C#N)cc1,1.2,1,15,51*,1.3
CCN(CC)c1nc(OCCNC(=O)Nc2ccccc2)nc(N(CC)CC)n1,1,0.7,56,26,1.2
Cc1cc2c(cc1C)C(c1ccsc1)CC(=O)N2 (stereo not drawn),1,1,12,8,0.9
N#C/C(=C\c1ccncc1)c1nc2ccccc2[nH]1,1.1,0.9,-7,59*,0.9
O=C(O)c1c(C(=O)N2N=C3/C(=C/c4ccccc4)CCCC3C2c2ccccc2)cccc1[N+](=O)[O-] (stereo not drawn),1,0.9,-8,-4,0.9
CCN(CC)c1nc2ccccc2c(N)c1-c1ccccc1,1,1,11,100*,1
Oc1ccccc1Nc1nc(NCC2CCCO2)c2ccccc2n1 (stereo not drawn),0.9,0.9,-26,82*,0.9
CCc1ccc(NC(=O)CN(c2ccc3c(c2)OCO3)S(=O)(=O)c2c(C)noc2C)cc1,1,0.9,12,4,1
CCn1c(CN2CCN(c3cccc(C)c3C)CC2)n[nH]c1=S,1,0.8,4,-3,0.9
O=S(=O)(c1ccc(N2CCC(c3ccc(Cl)cc3)=N2)cc1)N(CCO)CCO,1.1,1.1,13,-5,1.1
O=C(/C=C/c1ccnc2ccccc12)c1cccs1,0.9,0.9,26,100*,0.9
CCC(=O)OCCNc1cc(Sc2nc3ccccc3s2)c2nonc2c1[N+](=O)[O-],0.8,0.4,95*,44,1
CCc1ccc2nc(N=C(N)N)nc(C)c2c1,0.9,1,9,96*,0.9
O=C(/C(=C/O)N=Nc1cccc(C(F)(F)F)c1)c1ccccc1,1,1.1,95*,5,1
CCOc1ccc(NC(=O)CC2C(=O)N(c3ccccc3)C(=O)N2CCc2cccs2)cc1 (stereo not drawn),0.9,0.9,12,66*,0.9
Cc1cc(Cl)cc(Br)c1OCCCCn1cncn1,1,0.9,31,93*,1
CC(C)CNC(=O)CN(C)S(=O)(=O)c1ccc(F)cc1,1,0.9,6,-4,1
CCOC(=O)c1c(NC(=O)c2ccccc2)sc2c(O)c(CN(CC)CC)ccc12,0.9,0.8,16,100*,0.9
O=C1c2ccccc2NC(c2cn[nH]c2-c2ccc(Cl)cc2)N1O (stereo not drawn),1.7,0.9,-3,-9,2.2*
